Diaph act CS – compounds boosting diaphorase resazurin reduction – biochemical, uHTS, resorufin fluorescence, counter-screen for diaphorase-coupled primary assays, primary screen | activation factor at 20 µM | 0.005% of 190,000 active | Diaphorase/resazurin coupled assay, 16 min; stronger effect = higher value; 1 = vehicle wells, 0 = NADH-free wells;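 active means diaphorase activity raised at least twofold by the compound at 20 µM; inactive means activation factor below 2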
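System – purified diaphorase enzyme from Clostridium kluyveri · Input – enzyme 0.07 U/mL final · Also added – final NADH 0.114 mM, resazurin 0.1 mM · Measured by – fluorescence of resorufin, 544 nm excitation, 590 nm emission · Timing – 16 min enzyme reaction, ambient temperature · Measure – resorufin increase flagging diaphorase activators or reducers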
PMI activator – activators of human PMI, primary screen, biochemical, fluorescence intensity, near-Km mannose 6-phosphate. AID 1214, 2008. Mannose-6-phosphate isomerase (Homo sapiens), P34949. purified human PMI, coupled resazurin fluorescence, 20 min; stronger effect = higher value; 1 = vehicle control, 0 substrate-free wells. 0.005% of 190,000 active. activation factor at 20 µM;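 active means activation factor of 2 or more at 20 µM, relative to plate controls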
Target sequence (P34949 whole entry, looked up): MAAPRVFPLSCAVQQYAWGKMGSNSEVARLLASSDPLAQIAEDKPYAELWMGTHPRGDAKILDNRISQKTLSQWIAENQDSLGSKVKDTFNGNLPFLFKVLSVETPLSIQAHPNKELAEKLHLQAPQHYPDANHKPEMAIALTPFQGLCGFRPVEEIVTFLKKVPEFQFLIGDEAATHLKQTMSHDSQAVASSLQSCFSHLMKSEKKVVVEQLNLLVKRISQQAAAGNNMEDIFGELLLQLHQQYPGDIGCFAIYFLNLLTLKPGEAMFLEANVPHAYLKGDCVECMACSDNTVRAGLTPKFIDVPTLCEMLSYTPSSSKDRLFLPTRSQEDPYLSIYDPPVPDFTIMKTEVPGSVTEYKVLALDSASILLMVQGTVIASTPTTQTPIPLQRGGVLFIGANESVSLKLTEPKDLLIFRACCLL
Lmaj promast – Leishmania major promastigote growth inhibition, primary screen. Leishmania major promastigotes, resazurin fluorescence viability. inhibition, % at 10 µM. 9% of 200,000 active. AID 1063, 2008; in the data active means inhibition above about 50%;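 further: promastigotes grown with compound for 44 hours at 28 °C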
PMI act hi M6P – human PMI activators, high substrate, primary screen, biochemical, fluorescence intensity, near-saturating mannose 6-phosphate. activation factor at 20 µM. AID 1216, 2008. Mannose-6-phosphate isomerase (Homo sapiens), P34949. 0.34% of 190,000 active. coupled PMI enzyme assay, resazurin fluorescence, 20 min; stronger effect = higher value; 1 = untreated enzyme, 0 = substrate-free blank;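 active means activation factor of 2 or more at 20 µM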
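Test system: human phosphomannose isomerase with PGI, G6PDH, diaphorase coupling enzymes / Doses: 20 µM compound, 1% DMSO / Times: enzyme reaction with compound 20 min at room temperature / Measured by: Diaphorase-driven resazurin-to-resorufin fluorescence, excitation 544, emission 590 nm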
WT yeast gro inh – growth inhibition of WT strain, primary screen, mitochondrial fusion inhibitor project, WT and mutant strains, chemical genetic. mitochondrial fusion phenotypic screen. inhibition, % at 10 µM. 2.1% of 190,000 active; in the data active means inhibition above about 58%; tested in S. cerevisiae
L major 1uM – Leishmania major promastigote growth inhibition, confirmation, 1 µM repeat of primary hits; 13% of 1,100 active; inhibition, % at 1 µM; shares compounds with Lmaj promast; L. major promastigote growth, resazurin fluorescence, 48 h;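 active means inhibition above about 50% in both repeat tests, limit read from the data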
Each line names hits and unclear results; the compound was inactive in the other large screens (follow-up assays come after a bar, where shown). An excerpt weighted towards active compounds, which were near 10% of everything screened.

N=C(N)CCCOc1ccccc1-c1ccccc1	Lmaj promast 53.2 | L major 1uM inactive
CC(=O)N1CCC(=NNS(=O)(=O)c2cccc([N+](=O)[O-])c2)CC1	none
Cc1ccc(C2=NNC(=O)C(c3ccc(Cl)cc3)C2)cc1 (stereo not given)	Lmaj promast 70 | L major 1uM inactive
CN(C)CCNc1c2c(nc3nnnn13)CCCC2	none
COc1ccc(-n2c(C)cc(C(=O)CSc3nn4c(=O)c(C(C)(C)C)nnc4s3)c2C)cc1	Lmaj promast 64.0 | L major 1uM inactive
O=C(CNC(=O)c1ccccc1F)NCCOc1ccccc1Cl	none
O=C(c1ccc2c(c1)OCO2)C1CCCN(Cc2cc(F)ccc2-n2cccn2)C1 (stereo not given)	none
CCOC(=O)c1c(-c2ccc(F)cc2)csc1NC(=O)CCN1CCOCC1	Lmaj promast 93.5 | L major 1uM 77.4
COc1cc(OC)c(C(=O)OCC(=O)NCCc2ccccc2)cc1OC	none
O=C(COc1ccccc1[N+](=O)[O-])N/N=C/c1cccs1	none
O=c1[nH]cc(C(F)(F)F)cc1NS(=O)(=O)c1ccccc1[N+](=O)[O-]	none
O=C(O)c1ccc(N=NN2CCCCCC2)cc1	Lmaj promast 59 | L major 1uM inactive
CCOC(=O)C1(Cc2cccc(OC)c2)CCCN(C(=O)CCc2cccnc2)C1 (stereo not given)	none
CCN(CC)CC(O)CN1C(=O)NC(C)(C)C1=O (stereo not given)	none
CC(NC(=O)C(c1ccccc1)c1ccccc1)C(=O)O (stereo not given)	none
O=C(OCc1ccccc1)c1cn(-c2ccccc2)nc1-c1ccncc1	Lmaj promast 68.6 | L major 1uM inactive
Cc1ccccc1-n1ncc2c([N+](=O)[O-])cc([N+](=O)[O-])cc21	Lmaj promast 100 | L major 1uM 98
Cn1c(SCC(=O)Nc2cccnc2)nnc1-c1ccccc1F	none
Cc1ccc(S(=O)(=O)NC(N)=NCCc2ccc(Cl)cc2)cc1C	Lmaj promast 51 | L major 1uM inactive
O=[N+]([O-])c1cc(Cl)ccc1-c1nc(-c2ccccc2)no1	Lmaj promast 89 | L major 1uM inactive
Cc1ccc(/C=N\NC(=O)COc2ccc(C)cc2[N+](=O)[O-])cc1	none
CCC(C)(c1nnnn1-c1c(C)cccc1C)N(N=O)c1ccccc1Cl (stereo not given)	Lmaj promast 100 | L major 1uM 95
NC(=O)CSc1nnc(SCc2ccc(F)cc2)s1	none
COc1cccc(/C=N/n2c(C)nc3ccccc3c2=O)c1O	none
Cc1[nH]c2c(Br)cccc2c1[C@H]1[C@@H](CC#N)C1(C)C	Lmaj promast 99 | L major 1uM inactive
Cc1ccc(S(=O)(=O)/N=C(\CCl)N2CCOCC2)cc1	Lmaj promast 87 | L major 1uM inactive
O=c1c2sc3nc(N4CCOCC4)c4c(c3c2ncn1-c1ccccc1)CCCC4	none
O=C(Nc1ccc(N2CCOCC2)cc1)C1CC(O)CN1S(=O)(=O)c1ccc(Cl)cc1 (stereo not given)	none
O=C(CCc1ccccc1)Nc1cc(C(=O)O)cc(C(=O)O)c1	none
O=C(NC(=S)Nc1ccc2c(c1)OCCO2)c1cccc2ccccc12	none
COc1ccc(OC)c([C@@H]2OCCC=C[C@H]2C)c1	none
Cc1ccc(-c2cc3c(n2-c2ccc(C(=O)O)cc2)CCCC3=O)cc1	none
COc1ccc(S(=O)(=O)Nc2ccc(O)c3ccccc23)cc1	Lmaj promast 100 | L major 1uM 97
c1ccc(C(Cc2nc(-c3ccncc3)no2)c2ccccc2)cc1	Lmaj promast 70 | L major 1uM inactive
Cc1ccc(NC(=S)NCc2ccc3c(c2)cc(C)n3C)c(C)c1	none
On1onc2c3cc(-c4ccccc4)nc3ccc21	Lmaj promast 100.4, WT yeast gro inh 80.6 | L major 1uM inactive
O=C(Cn1ccc([N+](=O)[O-])n1)Nc1nccs1	Lmaj promast 77 | L major 1uM inactive
COC(=O)[C@H](Cc1ccccc1)NC(=O)N1CCN(Cc2ccccc2)CC1	none
CN(C(=O)c1ccc2c(c1)SC1=NS(=O)(=O)CCN12)C(c1ccccc1)c1ccccc1	Lmaj promast 75 | L major 1uM inactive
Cc1ccc(S(=O)(=O)NCC(=O)OCC(=O)c2c(N)n(C)c(=O)n(C)c2=O)cc1	none
Cc1ccc2cccc(Oc3ncnc4sc(C)c(C)c34)c2n1	Lmaj promast 90 | L major 1uM inactive
CCCNC(=S)NCc1ccc(Cl)cc1	none
CCCCOC(=O)c1ccc(NC(=O)CSc2nncn2C)cc1	none
CCCCC(CC)C(=O)NCC(C)NC(=O)C(CC)CCCC (stereo not given)	Lmaj promast 61 | L major 1uM inactive
COc1ccc(CN2CCC(CNC(=O)NC3CCCCC3)CC2)cc1	Lmaj promast 90 | L major 1uM inactive
Cc1cc(C(=O)CSc2nnnn2-c2ccc(O)cc2)c(C)n1C	none
COc1cccc(COc2ccccc2C2Nc3ccc(Br)cc3C(=O)N2NC(=O)c2ccncc2)c1 (stereo not given)	Lmaj promast 100.1 | L major 1uM inactive
CCN1CN(Cc2ccco2)CNC1=S	none
CCOc1cc(/C=N/NC(=O)CN2CCOCC2)ccc1OCc1ccccc1	none
O=C(NCCNC(=O)c1ccc([N+](=O)[O-])cc1)c1ccncc1	none
N#Cc1c(NC(=O)C2CC(c3c(F)cccc3Cl)=NO2)sc2c1CCC2 (stereo not given)	Lmaj promast 64 | L major 1uM inactive
CCOC(=O)c1ccc(N=c2sc(C(=O)OC)cc(=O)n2Cc2ccco2)cc1	Lmaj promast 100 | L major 1uM inactive
C=CCn1c(CCNC(=O)c2cccs2)nnc1SCC(=O)Nc1cccc(F)c1	none
Cc1ccc(-c2onc3ccc(C=O)cc23)cc1	Lmaj promast 81 | L major 1uM inactive
O=C(c1ccccc1)c1c2c(cc3sc4ccccc4[n+]13)-c1cccc3cccc-2c13	Lmaj promast 100 | L major 1uM 100
O=C(NC(=S)N1CCCCCC1)c1ccc(Cl)cc1Cl	none
